These results are taken from the EternaBench riboswitch data.

Broadly, the apparent Kd is the concentration giving half-maximal binding under the conditions of the assay.

The subject of this data set is MS2 coat protein. The experiment in a line: apparent Kd, MS2 coat protein; higher = weaker binding; RNA-MaP array; FMN 200 µM where present. In a few lines:
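The apparent Kd is the median of filtered binding-curve fits, one per cluster, to green signal normalised to red-channel RNA signal and control-cluster median Fmax. The clusters were on Illumina sequencing chips, and stalled E. coli RNA polymerase had transcribed the designs on them. Titration used SNAP-549-labelled MS2 coat protein from 0.7 or 1.5 nM, doubling to 3 µM, without and then with constant ligand, in 100 mM Tris-HCl pH 7.5, 80 mM KCl, 4 mM MgCl2, BSA, DTT, yeast tRNA and Tween-20.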

Where [1] appears, read: designed as: OFF switch for flavin mononucleotide, no ligand.
[2] abbreviates: ligand present: flavin mononucleotide, designed as: OFF switch for flavin mononucleotide.
Where [3] appears, read: designed as: ON switch for flavin mononucleotide, no ligand.
The mark [4] stands for this setting: ligand present: flavin mononucleotide, designed as: ON switch for flavin mononucleotide.

With “AUGAAGUCAGGAUAUGCCACGUAAAGCCAUGGCUUUGGAGUGUAGAAGGGACAUGAGGAUCACCCAUGUUGUCC”, the “apparent Kd” value was 30.9 nM under setting [1] and 32.2 nM under setting [2].

As to “UUUGCAUUCCGAGGAUAUUCAUUUAUUGUCUUCACAUGAGGAUCACCCAUGUGGCGCUUGCGCCGGGAGAAGGCGGUUUGCUUU”, the “apparent Kd” value under setting [3] was found to be 21.7 nM and the “apparent Kd” value under setting [4] was found to be 24.9 nM.

Take “GAAGCACGCAUUAACAUGAGGAUCACCCAUGUCAAAAGACGUGAGGAUAUGGAUCUGAAGAAGAUCCAGAAGGCACUGUGCUAA”: the “apparent Kd” value is, setting by setting: under setting [3], 7.39 nM; under setting [4], 5.59 nM.

With “ACAUGAGGAUCACCCAUGUUCACAUAGGAUAUUGAUUUUAUUGGUUUUAGAAUAGUAAUUAACCUCAAGAAGGAUGCCAGUUGU”, the “apparent Kd” value is 11.1 nM under setting [3] and 9.31 nM under setting [4].

As for “CGUGCUAUGUAGAAGGCAGAUCUGAUUCAGAUCUGAGGAUAUACAUGAGGAUCACCCAUGUUAUGCACCAGCACGAGAGUGCAG”, the “apparent Kd” value came out at 7.18 nM under setting [1] and 14.4 nM under setting [2].

“ACAUGAGGAUCACCCAUGUUUUUUGGGUACUCUUGAUACAGCAAGGAUAUGCAUUAUUUAUGUACGCAGAAGGUGCAUUACGUC”: the “apparent Kd” value was 920 nM under setting [1] and 853 nM under setting [2].

Turning to “GAGUGCUUAGGAUAUACAUGAGGAUCACCCAUGUGCUUCAGCUAGGAGACUAGCAUUGGUAGAAGGAAGUACUC”, the “apparent Kd” value by setting is: under setting [1], 14.5 nM; under setting [2], 48.6 nM.

For the sequence “AGCAAGUAUACAUGAGGAUCACCCAUGUUUUUUAGGGUUUUCAGAAGGUACAUUUUGAGAUAGAGUAAGGAUAUGAAAUAUGCG”, the “apparent Kd” value runs as follows: under setting [3], 101 nM; under setting [4], 45.7 nM.

As to “GCUGUCGCAUGAGGAUAUGGUCAGGUUUCCUGACCAGAAGGCAUGUCGAUAGACAUGAGGAUCACCCAUGUAGUAAAGACAGCA”, the “apparent Kd” value was found to be 855 nM under setting [3] and 66.1 nM under setting [4].

Take “CCGAGCUUGGCAGGAUAUAGACUCGAAGUUGAUCCCGCCGGUGGAGACAUGAGGAUCACCCAUGUCUAGAAGGGCCAGUCGAAA”: the “apparent Kd” value was determined as 11.7 nM under setting [1] and 36 nM under setting [2].

Take “UGGUCAUCAUCAGGAUAUUAACAUGGGCUACAUUAAGAAGGGAUAGUGAGAUACGAACUGAAACAUGAGGAUCACCCAUGUUGU”: the “apparent Kd” value came to 105 nM under setting [3] and 51.9 nM under setting [4].

Regarding “CCGAAUGUCACAGGAUAUGGUCCGGGCUCGGGACCAGAAGGGUGAUCUCACAUGAGGAUCACCCAUGUGUAGGCGUUAGGCUAC”, the “apparent Kd” value by setting is: under setting [3], 36.7 nM; under setting [4], 249 nM.

On to “CGGAUGUGAGGAUAUACAUGAGGAUCACCCAUGUGAGCCAGCUAGCUGACUGGCUCGUGUAGAAGGCACGUCUG”, for which the “apparent Kd” value is 15.5 nM under setting [1] and 28.9 nM under setting [2].

As for “GAGUGGAGGAGAGGAUAUACAAUGAUAAUCACUGUAGAAGGUUCUAACAUGAGGAUCACCCAUGUAGGACUAUUCCUGAGAGUU”, the “apparent Kd” value was found to be 12.8 nM under setting [3] and 10.3 nM under setting [4].

Consider “UAGGACUACGUAGGAUAUGUAGUUGAUUUCUACAUGAGGAUCACCCAUGUUUGCAUUUUAUUAGGACAGAAGGACGUGGUAAAU”, for which the “apparent Kd” value stood at 16.1 nM under setting [3] and 7.36 nM under setting [4].

With “GACGUUGGAGGAUAUACACGAGUGCUCAGUUGGCCCGGUCGACAUGAGGAUCACCCAUGUAGAAGGCCGACACU”, the “apparent Kd” value is, setting by setting: under setting [1], 17.6 nM; under setting [2], 22.8 nM.

Turning to “UUUUAACAUGAGGAUCACCCAUGUGAGGAUAUCGAAAUUUAUAUUAAUAUUUUUAUUUCGAGAAGGCACAUUUU”, the “apparent Kd” value reads like this: under setting [1], 144 nM; under setting [2], 166 nM.

For “UUACUCAUGUAAGGAUAUGCAGCCGAUACGGCUGCAGAAGGUACUAAAAUACAUGAGGAUCACCCAUGUCUUUUUAAUUUAGAC”, the “apparent Kd” value runs as follows: under setting [3], 140 nM; under setting [4], 73.7 nM.

On to “AAAAAACAUGAGGAUCACCCAUGUCAGGAUAUACGAUAAAAAAAAAAAAAAAAAAAAUGUAGAAGGGACAAAAA”, for which the “apparent Kd” value was determined as 78.3 nM under setting [1] and 73.9 nM under setting [2].

For the sequence “AGUCGGAGCAGAGGAUAUAUACAUGAGGAUCACCCAUGUAAAGAUCAAAGCUGGAAACAGCAAGUAUAGAAGGCUGCUCCGACA”, the “apparent Kd” value amounted to 90.5 nM under setting [1] and 271 nM under setting [2].

For “UAUAUGUCAGGAUAUCGAUUGGUACGGGAUUCGGUACUGGUUGAGAAGGGACAUGAGGAUCACCCAUGUUUUUC”, the “apparent Kd” value came out at 37.8 nM under setting [1] and 162 nM under setting [2].

For “CCUUAGUCAGGAUAUACAUGAGGAUCACCCAUGUAAAAUUUUAAUUUAAUUUUAAGGUGUAGAAGGGACCACCC”, the “apparent Kd” value reads like this: under setting [1], 26.3 nM; under setting [2], 22.6 nM.

Turning to “UAUGAACAUGAGGAUCACCCAUGUGGAAAGGACACAGGAUAUCAUCUCGCACGUGCGAUAUGAGAAGGGUGAUGGU”, the “apparent Kd” value under setting [3] was found to be 117 nM and the “apparent Kd” value under setting [4] was determined as 180 nM.

Turning to “CGUUUUCACAUUUUAGUGUUUUAUACAGAAGGCCAUACACAUGAGGAUCACCCAUGUCAGGAAUUGGAGGAUAUGUUAUUGACG”, the “apparent Kd” value is, setting by setting: under setting [3], 5.92 nM; under setting [4], 4.85 nM.
